Calls of active or inactive are those of the source. No cut-off for these calls is given here.
Key:
[1] = AUC in ICR mouse at 1 mg/kg, iv measured for 24 hrs by LC-MS/MS analysis; type: ADME, organism-based; set-up: dose 1 mg/kg, time 24 hrs; settings: in vivo
Outline: (§1)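 Male ICR mice, 20-25 g, three per group. Oral dose 3 mg/kg in PBS with 5% DMSO and 0.5% HPMC; iv dose 1 mg/kg in DMSO/EtOH/PEG300/NaCl (5/5/40/50). Blood sampled at 0.25, 0.5, 1, 2, 4, 8 and 24 h. Plasma drug measured by LC-MS/MS. Mean ± SEM, n = 3.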

[2] = system: Mus musculus; test: Improvement in lipid homeostasis in C57BL/KsJ-db/db mouse assessed as effect on total cholesterol level in serum at 50 mg/kg, po administered for 8 weeks; type: functional, organism-based
Outline: (§2)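 Male db/db mice, 6 weeks old, 10 per group, dosed 50 mg/kg by gavage daily for 8 weeks; vehicle 0.5% CMC-Na. Lean littermates received vehicle. Body weight recorded twice weekly; 6-h fasting tail glucose by glucometer weekly. OGTT on day 45: overnight fast, glucose 0.5 g/kg by gavage. ITT on day 51: 6-h fast, insulin 0.85 IU/kg ip. Glucose AUC calculated. Final serum taken after 6-h fast; HDL-C, LDL-C, TG, TCH and FABP4 measured by kits. Liver Akt and p-Akt(Ser473) by western blot.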

[3] = biological target: T1, Fatty acid-binding protein, adipocyte (Homo sapiens, UniProt P15090); test: Displacement of 1,8-ANS from FABP4 (unknown origin) incubated for 3 mins by fluorescence based analysis
Outline: (§3)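 1,8-ANS displacement using purified recombinant FABP3, FABP4 or FABP5. Compound incubated with protein and 1,8-ANS in phosphate buffer for 3 min at room temperature. Fluorescence read at ex 370/em 470 nm. IC50 by nonlinear regression, mean ± SD of three independent experiments.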
Target sequence in this assay (P15090 whole entry): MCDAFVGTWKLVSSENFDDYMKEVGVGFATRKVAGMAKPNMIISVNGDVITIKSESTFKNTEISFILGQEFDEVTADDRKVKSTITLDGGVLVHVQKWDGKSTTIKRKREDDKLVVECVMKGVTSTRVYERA

[4] = Metabolic stability in mouse liver microsomes assessed as half life at 0.1 uM preincubated for 10 mins followed by NADPH addition and measured for 60 mins by LC-MS/MS analysis; type: ADME, Microsome; settings: time 70 min
Outline: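 Mouse liver microsomes 0.33 mg/mL in 0.1 M Tris pH 7.4 with 5 mM MgCl₂, 0.01% DMSO and 0.005% BSA. Compound final […]. Preincubated 10 min at 37 °C; reaction started with 1 mM NADPH. Samples at 0, 7, 17, 30 and 60 min quenched with cold methanol, then analysed by LC-MS/MS.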

[5] = system: 3T3-L1; test: Inhibition of FABP4 secretion in mouse 3T3-L1 cells assessed as reduction in FABP4 level in conditioned medium at 50 uM incubated for 24 hrs by immunoblotting analysis; type: functional, cell-based
Outline: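 Mature 3T3-L1 adipocytes starved for 6 h in DMEM with 0.5% BSA, then treated with compound at […] for 24 h. Conditioned medium ultrafiltered; lysate and medium protein measured by BCA. FABP4 immunoblotted with GAPDH, ECL detection, densitometry. Three independent experiments.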

[6] = system: Mus musculus; test: Reduction in FABP4 level in serum of C57BL/KsJ-db/db mouse at 50 mg/kg, po administered for 8 weeks; type: functional, organism-based; outline: as §2
[7] = Clearance in ICR mouse at 3 mg/kg, po and 1 mg/kg, iv measured for 24 hrs by LC-MS/MS analysis; type: ADME, organism-based; settings: in vivo; outline: as §1
[8] = system: Mus musculus; test: Improvement in lipid homeostasis in C57BL/KsJ-db/db mouse assessed as effect on triglyceride level in serum at 50 mg/kg, po administered for 8 weeks; type: functional, organism-based; outline: as §2
[9] = system: 3T3-L1; test: Anti-lipolytic activity in mouse 3T3-L1 cells assessed as inhibition of forskolin-stimulated glycerol release at 80 uM preincubated for 24 hrs followed by forskolin stimulation for 1 hr; type: functional, cell-based; settings: time 25.0 hrs
[10] = system: Mus musculus; test: Improvement in lipid homeostasis in C57BL/KsJ-db/db mouse assessed as reduction in low density cholesterol level in serum at 50 mg/kg, po administered for 8 weeks; type: functional, organism-based; outline: as §2
[11] = Half life in ICR mouse at 3 mg/kg, po measured for 24 hrs by LC-MS/MS analysis; type: ADME, organism-based; settings: in vivo; outline: as §1
[12] = system: THP-1; test: Cytotoxicity against human THP-1 cells assessed as reduction in cell viability at 50 uM incubated for 24 hrs by CCK8 assay; type: cell-based; settings: thp-1, 24 h
[13] = biological target: T1, Fatty acid-binding protein, adipocyte; test: Binding affinity to FABP4 (unknown origin) by microscale thermophoresis analysis
Target sequence in this assay (P15090 whole entry): as above

[14] = biological target: T1, Fatty acid-binding protein, adipocyte; test: Displacement of 1,8-ANS from FABP4 (unknown origin) at 25 uM incubated for 3 mins by fluorescence based analysis relative to control
Outline: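 Single-concentration percent inhibition in the 1,8-ANS displacement assay with FABP4. Compound incubated with protein and probe in phosphate buffer for 3 min at room temperature; fluorescence read at ex 370/em 470 nm.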
Target sequence in this assay (P15090 2-132 limits assumed): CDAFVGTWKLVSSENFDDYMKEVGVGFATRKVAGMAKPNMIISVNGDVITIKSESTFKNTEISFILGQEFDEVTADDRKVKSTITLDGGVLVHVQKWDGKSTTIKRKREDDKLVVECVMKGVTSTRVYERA

[15] = system: Mus musculus; test: In vivo activation of […] signaling in C57BL/KsJ-db/db mouse assessed as increase in Akt phosphorylation at Ser473 in liver at 50 mg/kg, po administered for 8 weeks by western blot analysis; type: functional, organism-based; outline: as §2
[16] = Toxicity in C57BL/KsJ-db/db mouse assessed as effect on body weight at 50 mg/kg, po administered for 8 weeks; type: organism-based; settings: in vivo, 1344 h; outline: as §2
[17] = system: Mus musculus; test: Antidiabetic activity in C57BL/KsJ-db/db mouse assessed as reduction in fasting blood glucose level at 50 mg/kg, po administered for 7 weeks; type: functional; settings: 1176 h; outline: as §2
[18] = AUC in ICR mouse at 3 mg/kg, po measured for 24 hrs by LC-MS/MS analysis; type: ADME, organism-based; set-up: dose 3 mg/kg, time 24 hrs; settings: in vivo; outline: as §1
[19] = system: Mus musculus; test: Antidiabetic activity in C57BL/KsJ-db/db mouse assessed as improvement in insulin resistance at 50 mg/kg, po administered for 51 days by insulin tolerance test; type: functional, organism-based; settings: time 51.0 day; outline: as §2
[20] = system: Mus musculus; test: Improvement in lipid homeostasis in C57BL/KsJ-db/db mouse assessed as increase in high density cholesterol level in serum at 50 mg/kg, po administered for 8 weeks; type: functional, organism-based; outline: as §2
[21] = system: 3T3-L1; test: Cytotoxicity against mouse 3T3-L1 cells assessed as reduction in cell viability at 100 uM incubated for 24 hrs by CCK8 assay; type: cell-based; settings: 3t3-l1, 24 h
[22] = Oral bioavailability in ICR mouse at 3 mg/kg measured for 24 hrs by LC-MS/MS analysis; type: ADME, organism-based; settings: in vivo; outline: as §1
[23] = Half life in ICR mouse at 1 mg/kg, iv measured for 24 hrs by LC-MS/MS analysis; type: ADME, organism-based; settings: in vivo; outline: as §1
[24] = system: THP-1; test: Antiinflammatory activity against LPS-induced human THP-1 cells assessed as inhibition of MCP-1 gene expression at 25 uM incubated for 18 hrs followed by LPS-stimulation and measured after 6 hrs by qRT-PCR analysis; type: functional, cell-based; settings: time 24.0 hrs
Outline: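 THP-1 cells (1 per 48-well, 3*10⁵) differentiated with 100 nM PMA for 24 h, then washed with PBS. Compound at […] or 0.1% DMSO for 18 h, then 100 ng/ml LPS for 6 h. RNA extracted with TRIzol. MCP-1 mRNA by RT-qPCR, 2^-ΔΔCT method.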

[25] = biological target: Fatty acid-binding protein, heart (Homo sapiens, UniProt P05413); test: Displacement of 1,8-ANS from FABP3 (unknown origin) incubated for 3 mins by fluorescence based analysis; outline: as §3
Fatty acid-binding protein, heart, sequence (P05413 whole entry): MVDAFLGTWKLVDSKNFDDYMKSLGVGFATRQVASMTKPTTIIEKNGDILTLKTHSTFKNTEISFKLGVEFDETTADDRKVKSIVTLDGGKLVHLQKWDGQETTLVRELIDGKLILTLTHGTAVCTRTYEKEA

[26] = Cmax in ICR mouse at 3 mg/kg, po and 1 mg/kg, iv measured for 24 hrs by LC-MS/MS analysis; type: ADME, organism-based; set-up: time 24 hrs, dose 3 mg/kg; settings: in vivo; outline: as §1
[27] = system: Mus musculus; test: Antidiabetic activity in C57BL/KsJ-db/db mouse assessed as improvement in glucose metabolism at 50 mg/kg, po administered for 45 days by oral glucose tolerance test; type: functional, organism-based; settings: time 45.0 day; outline: as §2
[28] = species: Homo sapiens; test: Selectivity ratio of IC50 for FABP3 (unknown origin) to IC50 for FABP5 (unknown origin); outline: as §3
[29] = biological target: T2, Fatty acid-binding protein 5 (Homo sapiens, UniProt Q01469); test: Displacement of 1,8-ANS from FABP5 (unknown origin) incubated for 3 mins by fluorescence based analysis
T2 sequence (Q01469 whole entry): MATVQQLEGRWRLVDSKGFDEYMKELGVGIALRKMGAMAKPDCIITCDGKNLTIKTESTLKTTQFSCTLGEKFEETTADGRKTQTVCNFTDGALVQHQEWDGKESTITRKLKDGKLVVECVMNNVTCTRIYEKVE

[30] = species: Homo sapiens; test: Selectivity ratio of IC50 for FABP3 (unknown origin) to IC50 for FABP4 (unknown origin); outline: as §3
[31] = biological target: T2, Fatty acid-binding protein 5; test: Binding affinity to FABP5 (unknown origin) by microscale thermophoresis analysis

Row | AUC at 24 h [1] [ng·h/mL] | IC50 [3] [µM] | half-life at 0.1 µM [4] [h] | clearance [7] [mL/min/kg] | half-life [11] [h] | Kd [13] [µM] | inhibition [14] [%] | AUC at 24 h [18] [ng·h/mL] | Structure (SMILES) | Activity [2] | inhibition [5] | inhibition [6] | Activity [8] | Activity [9] | Activity [12] | Activity [15] | Activity [16] | inhibition in vivo at 50 mg/kg [17] [%] | Activity [19] | Activity [20] | Activity [21] | also measured
1 | 1980 | 4.68 | 1.52 | 8.73 | 1.36 | 11.1 | 86 | 1090 | O=C(O)c1cc(NS(=O)(=O)c2ccc(-c3ccc(F)cc3Cl)c3ccccc23)ccc1F | inactive | Active | Active | inactive | Active | Non-Toxic | Active | Non-Toxic | 32.4 | Active | Active | Non-Toxic | Activity [10]: Active; bioavailability [22]: 18.4%; half-life [23]: 2.88 h; Activity [24]: Active; IC50 [25]: 104 µM; Cmax [26]: 782 ng/mL; Activity [27]: Active
2 | 1940 | 3.78 | 1.47 | 8.56 | 6.04 | 3.14 | 94 | 1740 | COc1c(-c2ccc(F)cc2C)cc(S(=O)(=O)Nc2ccc(F)c(CC(=O)O)c2)c2ccccc12 | inactive | Active | Active | inactive | Active | Non-Toxic | Active | Non-Toxic | 28.1 | Active | Active | Non-Toxic | Ratio IC50 [28]: 14.7; IC50 [29]: 5.72 µM; Ratio IC50 [30]: 22.3; Kd [31]: 14.1 µM; bioavailability [22]: 29.9%; half-life [23]: 1.78 h; Activity [24]: Active; IC50 [25]: 84.4 µM; Cmax [26]: 478 ng/mL; Activity [27]: Active

— ChEMBL document CHEMBL4831507, “Development of FABP4/5 inhibitors with potential therapeutic effect on type 2 Diabetes Mellitus” (Eur J Med Chem, 2021)
